In ChEMBL document CHEMBL4334479, “Trichocadinins B-G: Antimicrobial Cadinane Sesquiterpenes from Trichoderma virens QA-8, an Endophytic Fungus Obtained from the Medicinal Plant Artemisia argyi” (2019):
In brackets after ≈: the same amount, converted by molar mass. Activity calls are given as the source filed them. No cut-off for these calls is given here.

Columns and labels:
Format in all cases: functional
Escherichia coli = assay: Antibacterial activity against Escherichia coli EMBLC 1 by microplate XTT assay
In short: (§1)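 Bacterial strains tested in a microplate assay with chloramphenicol as the positive control. Activity is reported as MIC in μg/mL.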

Aeromonas hydrophila = assay: Antibacterial activity against Aeromonas hydrophila QDIO 1 by microplate XTT assay; in short: as §1
Edwardsiella tarda = assay: Antibacterial activity against Edwardsiella tarda QDIO 2 by microplate XTT assay; in short: as §1
Bipolaris sorokiniana = assay: Antifungal activity against Bipolaris sorokiniana QDAU 7 by microplate XTT assay
In short: (§2)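 Plant-pathogenic fungi, provided by Qingdao Agricultural University, were tested in a microplate assay with amphotericin B as the positive control.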

Micrococcus luteus = assay: Antibacterial activity against Micrococcus luteus QDIO 3 by microplate XTT assay; in short: as §1
Pseudomonas aeruginosa = assay: Antibacterial activity against Pseudomonas aeruginosa QDIO 4 by microplate XTT assay; in short: as §1
Alternaria solani = assay: Antifungal activity against Alternaria solani QDAU 14 by microplate XTT assay; in short: as §2
Vibrio anguillarum = assay: Antibacterial activity against Vibrio anguillarum QDIO 6 by microplate XTT assay; in short: as §1
Vibrio harveyi = assay: Antibacterial activity against Vibrio harveyi QDIO 7 by microplate XTT assay; in short: as §1
Vibrio parahaemolyticus = assay: Antibacterial activity against Vibrio parahaemolyticus QDIO 8 by microplate XTT assay; in short: as §1
Vibrio vulnificus = assay: Antibacterial activity against Vibrio vulnificus QDIO 9 by microplate XTT assay; in short: as §1
[1] = system: Ceratobasidium cornigerum; assay: Antifungal activity against Ceratobasidium cornigerum QDAU 8 by microplate XTT assay; in short: as §2
[2] = system: Colletotrichum gloeosporioides; assay: Antifungal activity against Colletotrichum gloeosporioides Penz-QDAU 9 by microplate XTT assay; in short: as §2
Fusarium graminearum = assay: Antifungal activity against Fusarium graminearum QDAU 10 by microplate XTT assay
In short: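 Plant-pathogenic fungal strain supplied by Qingdao Agricultural University; MIC determined by microplate assay with amphotericin B as positive control.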

[3] = system: Fusarium oxysporum f. sp. cucumerinum; assay: Antifungal activity against Fusarium oxysporum f.sp.cucumerinum QDAU 16 by microplate XTT assay; in short: as §2
[4] = system: Fusarium oxysporum f. sp. momordicae; assay: (§3) Antifungal activity against Fusarium oxysporum f.sp.momordicae QDAU 17 by microplate XTT assay; in short: as §2
[5] = system: Fusarium oxysporum f. sp. radicis-lycopersici; assay: (§4) Antifungal activity against Fusarium oxysporum f.sp. radicis-lycopersici QDAU 5 by microplate XTT assay; in short: as §2
Fusarium solani = assay: Antifungal activity against Fusarium solani QDAU 15 by microplate XTT assay; in short: as §2
[6] = system: Colletotrichum gloeosporioides; assay: Antifungal activity against Glomerella cingulata QDAU 2 by microplate XTT assay; in short: as §2
Bipolaris maydis = assay: Antifungal activity against Helminthosporium maydis QDAU 18 by microplate XTT assay; in short: as §2
Penicillium digitatum = assay: Antifungal activity against Penicillium digitatum QDAU 11 by microplate XTT assay; in short: as §2
[7] = system: Botryosphaeria berengeriana; assay: Antifungal activity against Physalospora pyricola Nose QDAU 12 by microplate XTT assay; in short: as §2
Cytospora mali = assay: Antifungal activity against Valsa mali QDAU 13 by microplate XTT assay; in short: as §2
[8] = as §3; in short: as §2
[9] = as §4; in short: as §2

CC(C)[C@H]1CCC(=O)c2cc(O)c(C(=O)O)cc21
MIC (Escherichia coli): inactive
MIC (Aeromonas hydrophila): inactive
MIC (Edwardsiella tarda): 1 µg/mL (≈ 4.03 µM)
MIC (Bipolaris sorokiniana): inactive
MIC (Micrococcus luteus): inactive
MIC (Pseudomonas aeruginosa): inactive
MIC (Alternaria solani): inactive
MIC (Vibrio anguillarum): 2 µg/mL (≈ 8.06 µM)
MIC (Vibrio harveyi): inactive
MIC (Vibrio parahaemolyticus): inactive
MIC (Vibrio vulnificus): inactive
MIC [1]: inactive
MIC [2]: inactive
MIC (Fusarium graminearum): inactive
MIC [3]: 64 µg/mL (≈ 258 µM)
MIC [4]: inactive
MIC [5]: inactive
MIC (Fusarium solani): inactive
MIC [6]: inactive
MIC (Bipolaris maydis): inactive
MIC (Penicillium digitatum): inactive
MIC [7]: 4 µg/mL (≈ 16.1 µM)
MIC (Cytospora mali): inactive

CC(C)[C@H]1CCc2coc3cc(C(=O)O)cc1c23
MIC (Escherichia coli): 8 µg/mL (≈ 32.7 µM)
MIC (Aeromonas hydrophila): 8 µg/mL (≈ 32.7 µM)
MIC (Edwardsiella tarda): inactive
MIC (Bipolaris sorokiniana): 1 µg/mL (≈ 4.09 µM)
MIC (Micrococcus luteus): 32 µg/mL (≈ 131 µM)
MIC (Pseudomonas aeruginosa): 8 µg/mL (≈ 32.7 µM)
MIC (Alternaria solani): 4 µg/mL (≈ 16.4 µM)
MIC (Vibrio anguillarum): inactive
MIC (Vibrio harveyi): 8 µg/mL (≈ 32.7 µM)
MIC (Vibrio parahaemolyticus): 4 µg/mL (≈ 16.4 µM)
MIC (Vibrio vulnificus): 64 µg/mL (≈ 262 µM)
MIC [1]: 16 µg/mL (≈ 65.5 µM)
MIC [2]: 8 µg/mL (≈ 32.7 µM)
MIC (Fusarium graminearum): 8 µg/mL (≈ 32.7 µM)
MIC [3]: 1 µg/mL (≈ 4.09 µM)
MIC [8]: 2 µg/mL (≈ 8.19 µM)
MIC [9]: 64 µg/mL (≈ 262 µM)
MIC (Fusarium solani): 4 µg/mL (≈ 16.4 µM)
MIC [6]: 1 µg/mL (≈ 4.09 µM)
MIC (Bipolaris maydis): inactive
MIC (Penicillium digitatum): 8 µg/mL (≈ 32.7 µM)
MIC [7]: 4 µg/mL (≈ 16.4 µM)
MIC (Cytospora mali): 16 µg/mL (≈ 65.5 µM)

C[C@H](CO)[C@H]1CCc2coc3cc(C(=O)O)cc1c23
MIC (Escherichia coli): 16 µg/mL (≈ 61.5 µM)
MIC (Aeromonas hydrophila): 64 µg/mL (≈ 246 µM)
MIC (Edwardsiella tarda): inactive
MIC (Bipolaris sorokiniana): 8 µg/mL (≈ 30.7 µM)
MIC (Micrococcus luteus): inactive
MIC (Pseudomonas aeruginosa): 8 µg/mL (≈ 30.7 µM)
MIC (Alternaria solani): 32 µg/mL (≈ 123 µM)
MIC (Vibrio anguillarum): inactive
MIC (Vibrio harveyi): 16 µg/mL (≈ 61.5 µM)
MIC (Vibrio parahaemolyticus): 32 µg/mL (≈ 123 µM)
MIC (Vibrio vulnificus): inactive
MIC [1]: inactive
MIC [2]: inactive
MIC (Fusarium graminearum): inactive
MIC [3]: 2 µg/mL (≈ 7.68 µM)
MIC [4]: inactive
MIC [5]: inactive
MIC (Fusarium solani): 32 µg/mL (≈ 123 µM)
MIC [6]: 4 µg/mL (≈ 15.4 µM)
MIC (Bipolaris maydis): inactive
MIC (Penicillium digitatum): 8 µg/mL (≈ 30.7 µM)
MIC [7]: 4 µg/mL (≈ 15.4 µM)
MIC (Cytospora mali): inactive

C[C@@H]1[C@H](O)[C@@H](C)/C=C/C=C/C=C/C=C/C=C/C=C/C=C/[C@H](O[C@@H]2O[C@H](C)[C@@H](O)[C@H](N)[C@@H]2O)C[C@@H]2O[C@](O)(C[C@@H](O)C[C@@H](O)[C@H](O)CC[C@@H](O)C[C@@H](O)CC(=O)O[C@H]1C)C[C@H](O)[C@H]2C(=O)O [AMPHOTERICIN B]
MIC (Bipolaris sorokiniana): 0.5 µg/mL (≈ 0.541 µM)
MIC (Alternaria solani): 2 µg/mL (≈ 2.16 µM)
MIC [1]: 8 µg/mL (≈ 8.66 µM)
MIC [2]: 0.5 µg/mL (≈ 0.541 µM)
MIC (Fusarium graminearum): 2 µg/mL (≈ 2.16 µM)
MIC [3]: 0.5 µg/mL (≈ 0.541 µM)
MIC [8]: 1 µg/mL (≈ 1.08 µM)
MIC [9]: 2 µg/mL (≈ 2.16 µM)
MIC (Fusarium solani): 4 µg/mL (≈ 4.33 µM)
MIC [6]: 0.5 µg/mL (≈ 0.541 µM)
MIC (Bipolaris maydis): 2 µg/mL (≈ 2.16 µM)
MIC (Penicillium digitatum): 2 µg/mL (≈ 2.16 µM)
MIC [7]: 2 µg/mL (≈ 2.16 µM)
MIC (Cytospora mali): 8 µg/mL (≈ 8.66 µM)

C=C1CC[C@H](C(C)C)[C@H]2C=C(C(=O)O)C[C@@H](O)[C@H]12
MIC (Escherichia coli): inactive
MIC (Aeromonas hydrophila): inactive
MIC (Edwardsiella tarda): inactive
MIC (Bipolaris sorokiniana): inactive
MIC (Micrococcus luteus): inactive
MIC (Pseudomonas aeruginosa): inactive
MIC (Alternaria solani): inactive
MIC (Vibrio anguillarum): inactive
MIC (Vibrio harveyi): inactive
MIC (Vibrio parahaemolyticus): inactive
MIC (Vibrio vulnificus): inactive
MIC [1]: inactive
MIC [2]: inactive
MIC (Fusarium graminearum): inactive
MIC [3]: 32 µg/mL (≈ 128 µM)
MIC [4]: inactive
MIC [9]: 64 µg/mL (≈ 256 µM)
MIC (Fusarium solani): inactive
MIC [6]: inactive
MIC (Bipolaris maydis): inactive
MIC (Penicillium digitatum): 16 µg/mL (≈ 63.9 µM)
MIC [7]: 1 µg/mL (≈ 3.99 µM)
MIC (Cytospora mali): inactive

C=C1CC[C@H](C(C)C)[C@@H]2C=C(C(=O)O)CC[C@H]12
MIC (Escherichia coli): 8 µg/mL (≈ 34.1 µM)
MIC (Aeromonas hydrophila): 8 µg/mL (≈ 34.1 µM)
MIC (Edwardsiella tarda): inactive
MIC (Bipolaris sorokiniana): inactive
MIC (Micrococcus luteus): 32 µg/mL (≈ 137 µM)
MIC (Pseudomonas aeruginosa): 4 µg/mL (≈ 17.1 µM)
MIC (Alternaria solani): inactive
MIC (Vibrio anguillarum): inactive
MIC (Vibrio harveyi): 2 µg/mL (≈ 8.53 µM)
MIC (Vibrio parahaemolyticus): 8 µg/mL (≈ 34.1 µM)
MIC (Vibrio vulnificus): 64 µg/mL (≈ 273 µM)
MIC [1]: inactive
MIC [2]: inactive
MIC (Fusarium graminearum): inactive
MIC [3]: 16 µg/mL (≈ 68.3 µM)
MIC [4]: inactive
MIC [9]: 64 µg/mL (≈ 273 µM)
MIC (Fusarium solani): inactive
MIC [6]: 1 µg/mL (≈ 4.27 µM)
MIC (Bipolaris maydis): inactive
MIC (Penicillium digitatum): inactive
MIC [7]: 8 µg/mL (≈ 34.1 µM)
MIC (Cytospora mali): 32 µg/mL (≈ 137 µM)

O=C(N[C@H](CO)[C@H](O)c1ccc([N+](=O)[O-])cc1)C(Cl)Cl [CHLORAMPHENICOL]
MIC (Escherichia coli): 2 µg/mL (≈ 6.19 µM)
MIC (Aeromonas hydrophila): 4 µg/mL (≈ 12.4 µM)
MIC (Edwardsiella tarda): 0.5 µg/mL (≈ 1.55 µM)
MIC (Micrococcus luteus): 4 µg/mL (≈ 12.4 µM)
MIC (Pseudomonas aeruginosa): 2 µg/mL (≈ 6.19 µM)
MIC (Vibrio anguillarum): 1 µg/mL (≈ 3.09 µM)
MIC (Vibrio harveyi): 1 µg/mL (≈ 3.09 µM)
MIC (Vibrio parahaemolyticus): 4 µg/mL (≈ 12.4 µM)
MIC (Vibrio vulnificus): 1 µg/mL (≈ 3.09 µM)

CC(C)[C@H]1CC[C@@H](C)[C@]2(O)CCC(C(=O)O)=C[C@H]12
MIC (Escherichia coli): inactive
MIC (Aeromonas hydrophila): inactive
MIC (Edwardsiella tarda): inactive
MIC (Bipolaris sorokiniana): inactive
MIC (Micrococcus luteus): inactive
MIC (Pseudomonas aeruginosa): inactive
MIC (Alternaria solani): inactive
MIC (Vibrio anguillarum): inactive
MIC (Vibrio harveyi): inactive
MIC (Vibrio parahaemolyticus): inactive
MIC (Vibrio vulnificus): inactive
MIC [1]: inactive
MIC [2]: inactive
MIC (Fusarium graminearum): inactive
MIC [3]: 32 µg/mL (≈ 127 µM)
MIC [4]: inactive
MIC [5]: inactive
MIC (Fusarium solani): inactive
MIC [6]: inactive
MIC (Bipolaris maydis): 16 µg/mL (≈ 63.4 µM)
MIC (Penicillium digitatum): inactive
MIC [7]: inactive
MIC (Cytospora mali): inactive
